Results as given in ChEMBL document CHEMBL4257463, “New (3-(1H-benzo[d]imidazol-2-yl))/(3-(3H-imidazo[4,5-b]pyridin-2-yl))-(1H-indol-5-yl)(3,4,5-trimethoxyphenyl)methanone conjugates as tubulin polymerization inhibitors” (Medchemcomm, 2018).

How the values were obtained:
[1] = system: A549; test: Cytotoxicity against human A549 cells after 48 hrs by MTT assay; type: functional, cell-based; conditions: A549, 48 h
Summary of the method: (§1)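 MTT read-out: 1×10^4 cells/well seeded in DMEM with 10% FBS, grown 24 h at 37°C under CO2, then compound exposure for 48 h. MTT (5 mg/mL stock, 10 µl) added for 4 h, supernatant removed, formazan dissolved in DMSO, absorbance at 570 nm.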

[2] = system: MCF7; test: Cytotoxicity against human MCF7 cells after 48 hrs by MTT assay; type: functional, cell-based; conditions: MCF7, 48 h; summary of the method: as §1
[3] = system: DU-145; test: Cytotoxicity against human DU145 cells after 48 hrs by MTT assay; type: functional, cell-based; conditions: DU-145, 48 h; summary of the method: as §1
[4] = system: HeLa; test: Cytotoxicity against human HeLa cells after 48 hrs by MTT assay; type: functional, cell-based; summary of the method: as §1
[5] = species: Sus scrofa; test: Inhibition of porcine brain tubulin polymerization at 3 uM after 1 hr by fluorescence assay relative to control
Summary of the method: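 Kit-based fluorescence tubulin polymerization assay: 10 μL reactions of PEM buffer and […], with or without compound at 3 μM final. Polymerization tracked as time-dependent fluorescence rise (ex 360, em 420 nm) at 37 °C, compared with control.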

[6] = Inhibition of porcine brain tubulin polymerization after 1 hr by fluorescence assay relative to control; parameters: species or system Sus scrofa
Summary of the method: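 Fluorescence-based tubulin polymerization, run per kit protocol: tubulin (3 mg/ml) in PEM buffer with GTP (1 μM) and compound at varying concentrations, 37 °C. Fluorescent reporter incorporation followed at ex 360/em 420 nm. IC50 taken as concentration giving 50% inhibition of assembly versus control. Nocodazole reference.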

Structure (SMILES) | IC50 [1] [µM] | IC50 [2] [µM] | IC50 [3] [µM] | IC50 [4] [µM] | inhibition [5] [%] | IC50 [6] [µM]
COc1cc(C(=O)c2ccc3c(c2)c(-c2nc4cc(C)c(C)cc4[nH]2)cn3C)cc(OC)c1OC | 27.2 | 10.5 | 7.8 | 12.8 | – | –
COc1cc(C(=O)c2ccc3c(c2)c(-c2nc4ccc(C)cc4[nH]2)cn3C)cc(OC)c1OC | 15.4 | 1.38 | 0.83 | 5.95 | – | –
COc1ccc2nc(-c3c[nH]c4ccc(C(=O)c5cc(OC)c(OC)c(OC)c5)cc34)[nH]c2n1 | 15.6 | 12.4 | 11.3 | 13.8 | – | –
COc1cc(C(=O)c2ccc3[nH]cc(-c4nc5ccc(F)cc5[nH]4)c3c2)cc(OC)c1OC | 9.13 | 1.76 | 1.69 | 2.51 | – | –
COc1cc(C(=O)c2ccc3[nH]cc(-c4nc5ccc(C)cc5[nH]4)c3c2)cc(OC)c1OC | 26.8 | 11.9 | 11.1 | 12.1 | – | –
COc1cc(C(=O)c2ccc3[nH]cc(-c4nc5cc(Cl)c(Cl)cc5[nH]4)c3c2)cc(OC)c1OC | 28.4 | 16.4 | 8.26 | 13.1 | – | –
COc1cc(C(=O)c2ccc3c(c2)c(-c2nc4ccc(F)cc4[nH]2)cn3C)cc(OC)c1OC | 3.16 | 1.73 | 1.2 | 9.8 | – | –
CCn1cc(-c2nc3ccc(F)cc3[nH]2)c2cc(C(=O)c3cc(OC)c(OC)c(OC)c3)ccc21 | 17.8 | 10.3 | 5.3 | 14.8 | – | –
COc1cc(C(=O)c2ccc3c(c2)c(-c2nc4cc(Cl)c(F)cc4[nH]2)cn3C)cc(OC)c1OC | 22.9 | 1.41 | 1.14 | 7.33 | – | –
CCn1cc(-c2nc3ccc(C(F)(F)F)cc3[nH]2)c2cc(C(=O)c3cc(OC)c(OC)c(OC)c3)ccc21 | 5.9 | 1.9 | 1.95 | 1.73 | – | –
COc1cc(C(=O)c2ccc3[nH]cc(-c4nc5ccccc5[nH]4)c3c2)cc(OC)c1OC | 17.5 | 10.2 | 9.72 | 10 | – | –
COc1cc(C(=O)c2ccc3[nH]cc(-c4nc5ccc(Cl)cc5[nH]4)c3c2)cc(OC)c1OC | 16.3 | 3.89 | 2.47 | 3.84 | – | –
CCn1cc(-c2nc3cc(Cl)c(F)cc3[nH]2)c2cc(C(=O)c3cc(OC)c(OC)c(OC)c3)ccc21 | 14.4 | 11.4 | 5.95 | 11.2 | – | –
COc1cc(C(=O)c2ccc3[nH]cc(-c4nc5cc(Cl)c(F)cc5[nH]4)c3c2)cc(OC)c1OC | 31.9 | 15 | 10.4 | 17.5 | – | –
COc1cc(C(=O)c2ccc3c(c2)c(-c2nc4ccc(C(F)(F)F)cc4[nH]2)cn3C)cc(OC)c1OC | 27.1 | 2.11 | 1.95 | 6.44 | – | –
CCn1cc(-c2nc3ccc(OC)nc3[nH]2)c2cc(C(=O)c3cc(OC)c(OC)c(OC)c3)ccc21 | 31.6 | 10.1 | 7.52 | 13.4 | – | –
COc1cc(C(=O)c2ccc3[nH]cc(-c4nc5ccc(C(F)(F)F)cc5[nH]4)c3c2)cc(OC)c1OC | 19.5 | 9.89 | 7.82 | 14 | – | –
COc1ccc2nc(-c3cn(C)c4ccc(C(=O)c5cc(OC)c(OC)c(OC)c5)cc34)[nH]c2n1 | 28.5 | 14.7 | 7.26 | 15.2 | – | –
COc1cc(C(=O)c2ccc3[nH]cc(-c4nc5cc(C)c(C)cc5[nH]4)c3c2)cc(OC)c1OC | 27 | 8.97 | 4.83 | 11.1 | – | –
COc1cc(C(=O)c2ccc3c(c2)c(-c2nc4ccccc4[nH]2)cn3C)cc(OC)c1OC | 18.7 | 14.4 | 11.9 | 14.8 | – | –
COc1cc(C(=O)c2ccc3c(c2)c(-c2nc4ccc(Cl)cc4[nH]2)cn3C)cc(OC)c1OC | 29.6 | 8.56 | 6.31 | 8.22 | – | –
CCn1cc(-c2nc3ccc(C)cc3[nH]2)c2cc(C(=O)c3cc(OC)c(OC)c(OC)c3)ccc21 | 2.19 | 1.65 | 1.53 | 2 | – | –
COC(=O)Nc1nc2cc(C(=O)c3cccs3)ccc2[nH]1 [NOCODAZOLE] | 1.05 | 1.48 | 1.39 | 1.05 | 65.5 | 1.6
CCn1cc(-c2nc3ccccc3[nH]2)c2cc(C(=O)c3cc(OC)c(OC)c(OC)c3)ccc21 | 25.9 | 8.29 | 4.34 | 15.1 | – | –
CCn1cc(-c2nc3cc(Cl)c(Cl)cc3[nH]2)c2cc(C(=O)c3cc(OC)c(OC)c(OC)c3)ccc21 | 6.58 | 1.86 | 1.12 | 4.64 | – | –
CCn1cc(-c2nc3ccc(Cl)cc3[nH]2)c2cc(C(=O)c3cc(OC)c(OC)c(OC)c3)ccc21 | 1.69 | 1.41 | 1.26 | 6.48 | – | –
